Compound activity (PubChem)
rRNA inh HTS: inhibitors of bacterial rRNA selective over humanized ribosomes; E. coli WT GFP vs humanized-ribosome RFP mutants, fluorescence, 24 h; stronger effect = lower value; DMSO median 0, no signal -100; GFP signal change (wild-type ribosome), % (concentration not given with the values); 350,000 compounds, 1.6% hits; AID 720706;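 active means significant combined selectivity score with lowered wild-type GFP, culture density cut under 30%, mutant RFP and density less affected; inactive means any of these conditions unmet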
Cneo AK release: causes C. neoformans cell lysis; adenylate kinase release luminescence, 4 h; normalised: neutral wells 0, clomiphene wells 100; 360,000 compounds, 0.2% hits; AID 651654; lysis activity, % at 15 µM;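 active means mean lysis activity across replicates of at least 80%, whatever share of replicates individually reach that level; inactive means mean lysis activity below 80%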
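Material – log-phase Cryptococcus neoformans yeast cells · Input – 5 × 10^6 yeast cells/mL · Medium – fresh YPD growth medium · Doses – single compound concentration per well · Timing – static 4 h at 37 °C with compound, 1 h detection · Detection – adenylate kinase release luminescence · Read-out – signal increase indicating cell lysis · Control set – Clomiphene as positive lysis control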
Mot1-301 SUMO: SUMOylation pathway inhibition by Mot1-301 growth rescue | S. cerevisiae Mot1-301 growth rescue, ATP luminescence, 38.5C; percent above DMSO median, 100 means doubled | growth rescue, % at 18.8 µM | 320,000 compounds, 1% hits;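 active means every valid replicate shows activation above 250% relative to neutral control wells; inactive means the rest, any valid replicate at or below 250%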
CR mimetic SO: yeast age-related superoxide inhibition as caloric restriction mimetic. 330,000 compounds, 0.18% hits. S. cerevisiae aged cells, superoxide DHE fluorescence; stronger effect = lower value. AID 2690. superoxide response (% of plate mean), % at 10 µM;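 active means superoxide response under a set limit, about three screen SD below normal, cut at about 65% in these data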;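 further: yeast aged for seven days with compound at 30 °C before DHE staining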
PglD DTNB: PglD (C. jejuni) enzyme inhibition | purified PglD enzyme, DTNB colorimetric CoA detection | inhibition, % at 12.5 µM | 360,000 compounds, 0.098% hits; in the data active means inhibition above about 16%, passing the limit was not always enough; inconclusive means no clear call, values can overlap the other calls
AID977621: growth inhibition of wild-type GFP E. coli, dose response, H69 mutant RFP, cherry-pick | 1,900 tested, under 10 active | activity change, negative = inhibition at 50 µM | shares compounds with rRNA inh HTS | E. coli wild-type GFP strain growth, fluorescence, 24 h;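 active means Wild-type ribosome reporter drop at least double the humanized mutant ribosome reporter drop, growth loss under a set limit; inconclusive means no clear call, values can overlap the other calls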;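 further: wild-type GFP and H69 mutant RFP strains grown together 50/50 in each well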
AID977628: growth of wild-type and h24-humanized E. coli strains – h24 mutant RFP vs wild-type GFP, cherry-pick, dose response | shares compounds with rRNA inh HTS | E. coli WT GFP strain growth, fluorescence, 24 h | activity change, negative = inhibition at 50 µM | 1,900 tested, under 10 active | AID 977628;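 active means compound lowering the normal-ribosome reporter at least twice as much as the humanized-ribosome reporter, growth loss under a set limit; inconclusive means no clear call, values can overlap the other calls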;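 further: wild-type GFP and h24 humanized RFP strains co-cultured 1 to 1 per well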
Large screens that a line does not name were inactive (follow-up assays come after a bar, where shown). An excerpt weighted towards active compounds, which were near 2.2% of everything screened.

Cc1nn2c(NCc3ccccn3)cc(C(C)C)nc2c1-c1ccccc1	rRNA inh HTS -21 (no result: Cneo AK release, PglD DTNB) | AID977628 inactive
COC(=O)[C@]1(Sc2ccc(C)cc2)CC(=O)N[C@@H]1c1ccccc1	rRNA inh HTS -21 (no result: Cneo AK release, Mot1-301 SUMO, CR mimetic SO, PglD DTNB) | AID977621 inactive | AID977628 inconclusive
Cc1ccccc1S(=O)(=O)NCC[C@H]1CC[C@@H](NC(=O)C2CCC2)[C@@H](CO)O1	none (no result: Mot1-301 SUMO, CR mimetic SO)
O=[N+]([O-])c1ccc2c(c1)S(=O)c1ccccc1-2 (stereo not given)	rRNA inh HTS -23 | AID977621 inactive | AID977628 inactive
CC(=O)N(C)C[C@@H]1Oc2cc(C#CC(C)C)ccc2S(=O)(=O)N([C@@H](C)CO)C[C@H]1C	none (no result: Mot1-301 SUMO, CR mimetic SO)
Clc1ccc(OC2CCN(Cc3nc(CC4CC4)no3)CC2)cc1	none
O=C1CCCCC1Nc1ccc(Br)cc1 (stereo not given)	rRNA inh HTS -19 (no result: Cneo AK release, Mot1-301 SUMO, CR mimetic SO, PglD DTNB) | AID977621 inactive | AID977628 inactive
CCN1[C@@H]2c3ccc(C4=CCCCC4)c(=O)n3C[C@H]1[C@H](CO)[C@H]2C(=O)NCCc1ccncc1	none (no result: Mot1-301 SUMO, CR mimetic SO)
COc1ccccc1-c1ccc2n(c1=O)C[C@H]1[C@H](CO)[C@@H](C(=O)N3CCN(C)CC3)[C@@H]2N1CC1CC1	none (no result: Mot1-301 SUMO, CR mimetic SO)
O=S(=O)(NOCc1ccc(Cl)cc1)c1ccc(Cl)cc1	rRNA inh HTS -39 | AID977621 inactive | AID977628 inactive
CC(CCc1ccccc1)NC(=O)CN(C)Cc1ccc(F)cc1 (stereo not given)	none
CO[C@@H]1CC[C@@H]2CCN(C)C(=O)C[C@H](c3ccccc3)CN(C)C(=O)c3cc(C#N)ccc3OC[C@@H]1O2	none (no result: Cneo AK release, Mot1-301 SUMO, CR mimetic SO, PglD DTNB)
Fc1cccc(Cc2noc(CN3CCCCC3CCc3ccccn3)n2)c1 (stereo not given)	rRNA inh HTS -25 | AID977628 inactive
c1ccc(-c2nc(C3CCCCC3)no2)cc1	none (no result: rRNA inh HTS)
CNC[C@H]1OCCCC[C@@H](C)Oc2ccc(NC(=O)Nc3cccc4ccccc34)cc2C(=O)N([C@@H](C)CO)C[C@H]1C	rRNA inh HTS -25 (no result: Mot1-301 SUMO, CR mimetic SO) | AID977628 inconclusive
CCCNC(=O)N1CC2(CCN(CC3CCCC3)CC2)c2c(n(C)c3cc(OC)ccc23)[C@@H]1CO	none (no result: Cneo AK release, Mot1-301 SUMO, CR mimetic SO, PglD DTNB)
C[C@@H]1CN([C@H](C)CO)C(=O)c2cc(C#CCN(C)C)cnc2O[C@@H]1CN(C)S(C)(=O)=O	none (no result: Mot1-301 SUMO, CR mimetic SO)
O=C(NCc1ccccc1)c1ccc(-c2ccccc2F)o1	rRNA inh HTS -38 | AID977621 inactive | AID977628 inconclusive
O=C(C[C@H]1C[C@H]2c3cc(NS(=O)(=O)c4ccc(F)cc4)ccc3O[C@H]2[C@@H](CO)O1)NCc1ccccn1	none (no result: Mot1-301 SUMO, CR mimetic SO)
Cc1ccc(S(=O)(=O)N[C@@H]2C=C[C@H](CC(=O)N3CCc4ccccc4C3)O[C@@H]2CO)cc1	none (no result: Mot1-301 SUMO, CR mimetic SO)
O=S(=O)(Nc1ccc(NS(=O)(=O)c2ccccc2)c(Cl)c1)c1ccccc1	none (no result: Mot1-301 SUMO, CR mimetic SO)
COc1cc2c(cc1OC)[N+]([O-])=C(c1ccccc1)C2=O	none (no result: Cneo AK release, Mot1-301 SUMO, CR mimetic SO, PglD DTNB)
CCCc1c(C(=O)Nc2ccc(F)cc2C)cnn1-c1ccccc1	none
NS(=O)(=O)c1ccc(Nc2c([N+](=O)[O-])cncc2[N+](=O)[O-])cc1	rRNA inh HTS -37 | AID977628 inconclusive
Cc1cc(SCC(=O)OCC(=O)NCC2CCCO2)c(C)cc1Br (stereo not given)	rRNA inh HTS -25 (no result: Cneo AK release, PglD DTNB) | AID977621 inactive
O=C1CCCN1c1ccc([N+](=O)[O-])cc1	rRNA inh HTS -4.0 (no result: Mot1-301 SUMO, CR mimetic SO) | AID977621 inconclusive | AID977628 inconclusive
C[C@@H]1CCCCO[C@@H](CN(C)C(=O)Cc2ccccc2)[C@H](C)CN([C@H](C)CO)C(=O)c2cc(NS(=O)(=O)c3cccs3)ccc2O1	none (no result: Mot1-301 SUMO, CR mimetic SO)
COc1cccc2c1Oc1cc([N+](=O)[O-])cc(N(C)C(C)=O)c1C=C2	rRNA inh HTS -17 | AID977628 inconclusive
CC(C)CN(C(=O)c1cc([N+](=O)[O-])cc([N+](=O)[O-])c1)C1CCS(=O)(=O)C1 (stereo not given)	rRNA inh HTS -16 | AID977621 inactive | AID977628 inactive
CN(C)S(=O)(=O)c1ccc(Cl)c(C(=O)OCC(=O)NC(=O)c2cccn2C)c1	rRNA inh HTS -21 (no result: Cneo AK release, PglD DTNB) | AID977621 inactive | AID977628 inactive
Cc1noc(C)c1NC(=O)N(C)C[C@@H]1Oc2ccc(NC(=O)CCCCCC(=O)Nc3ccccc3N)cc2CC(=O)N([C@H](C)CO)C[C@@H]1C	none (no result: Mot1-301 SUMO, CR mimetic SO)
COc1cc(CNn2c(C)n[nH]c2=S)cc(Br)c1OCc1ccc(F)cc1	none (no result: Cneo AK release, PglD DTNB)
O=C(Nc1ccccc1Cl)c1ccc2c(c1)N(Cc1ccc(F)cc1)C(=O)CS2=O (stereo not given)	rRNA inh HTS -23 | AID977621 inactive
CCCn1nnnc1NCc1ccccc1OCc1cccs1	rRNA inh HTS -20 | AID977621 inactive
O=[N+]([O-])c1ccc(Cl)cc1NCc1cccnc1	rRNA inh HTS -21 (no result: Cneo AK release, PglD DTNB) | AID977621 inactive | AID977628 inconclusive
CC(CCC(=O)O)C1CC[C@@]2(C)C3C(=O)CC4C(C)(C)C(O)CC[C@]4(C)C3C(=O)C[C@]12C (stereo not given in full)	rRNA inh HTS -22 | AID977621 inactive
COc1ccc(NC(=O)Nc2ccc3c(c2)C(=O)N([C@@H](C)CO)C[C@H](C)[C@H](CN(C)Cc2ccc(C(=O)O)cc2)OCCCC[C@H](C)O3)cc1	none (no result: Mot1-301 SUMO, CR mimetic SO)
COc1ccccc1N(C)S(=O)(=O)c1ccc(Cl)c(C(=O)NC2=NCCS2)c1	rRNA inh HTS -30 | AID977621 inactive | AID977628 inconclusive
OC(CN1CCOCC1)Cn1c2c(c3ccccc31)CCCC2 (stereo not given)	none
O=C(O)CC(CC(=O)Nc1ccc2ccccc2n1)c1ccccc1 (stereo not given)	rRNA inh HTS -20 (no result: Cneo AK release, PglD DTNB) | AID977621 inactive | AID977628 inactive
CCCc1nc2oc3c(NCCCN(C)C)ncnc3c2c2c1CCCC2	rRNA inh HTS -23 | AID977621 inactive
Cc1c(C(=O)N2CCN(CCc3ccccn3)CC2)oc2ccc(F)cc12	none
CCc1ccc(C(=O)Nc2ccc3c(c2)n(C)c(=O)n3C)cc1	none
COc1ccc(NC(=O)N(C)C[C@H]2Oc3ccc(NS(C)(=O)=O)cc3C(=O)N([C@@H](C)CO)C[C@H]2C)cc1	none (no result: Mot1-301 SUMO, CR mimetic SO)
Cc1ccccc1-n1ncc2c1CC(C)(C)CC2NC(=O)CCN1Cc2ccccc2C1=O (stereo not given)	rRNA inh HTS -24 | AID977621 inactive
